# Experimental data taken from ChEMBL document CHEMBL1156234, “Novel 4-(piperidin-4-yl)-1-hydroxypyrazoles as gamma-aminobutyric acid(A) receptor ligands: synthesis, pharmacology, and structure-activity relationships” (J Med Chem, 2010).
# Assays:
# [1] = Displacement of [3H]muscimol from GABAA in rat synaptic membrane in presence of 10% DMSO by scintillation counting; format: cell membranes
# [2] = biological target: T1, GABA-A receptor; alpha-1/beta-2/gamma-2 (Homo sapiens, UniProt P14867+P18507+P47870); experiment: Antagonist activity at human GABAA alpha-1-beta-2-gamma-2 receptor expressed in mouse tsA201 cells by FMP red assay; format: functional, cell-based
# T1 sequence (P14867 whole entry): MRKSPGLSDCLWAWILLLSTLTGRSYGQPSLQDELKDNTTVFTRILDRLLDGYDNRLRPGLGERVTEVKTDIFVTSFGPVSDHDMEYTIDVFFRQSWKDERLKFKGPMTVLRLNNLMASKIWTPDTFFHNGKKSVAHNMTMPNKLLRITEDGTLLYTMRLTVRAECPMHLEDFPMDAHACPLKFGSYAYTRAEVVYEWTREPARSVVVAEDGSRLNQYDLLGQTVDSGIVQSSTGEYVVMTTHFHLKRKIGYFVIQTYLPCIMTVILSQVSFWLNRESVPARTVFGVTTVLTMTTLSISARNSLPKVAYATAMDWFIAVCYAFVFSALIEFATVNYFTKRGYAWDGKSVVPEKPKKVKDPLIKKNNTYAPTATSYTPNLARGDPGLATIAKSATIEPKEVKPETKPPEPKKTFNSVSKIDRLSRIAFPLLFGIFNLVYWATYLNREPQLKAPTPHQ
# T1 sequence (P47870 whole entry): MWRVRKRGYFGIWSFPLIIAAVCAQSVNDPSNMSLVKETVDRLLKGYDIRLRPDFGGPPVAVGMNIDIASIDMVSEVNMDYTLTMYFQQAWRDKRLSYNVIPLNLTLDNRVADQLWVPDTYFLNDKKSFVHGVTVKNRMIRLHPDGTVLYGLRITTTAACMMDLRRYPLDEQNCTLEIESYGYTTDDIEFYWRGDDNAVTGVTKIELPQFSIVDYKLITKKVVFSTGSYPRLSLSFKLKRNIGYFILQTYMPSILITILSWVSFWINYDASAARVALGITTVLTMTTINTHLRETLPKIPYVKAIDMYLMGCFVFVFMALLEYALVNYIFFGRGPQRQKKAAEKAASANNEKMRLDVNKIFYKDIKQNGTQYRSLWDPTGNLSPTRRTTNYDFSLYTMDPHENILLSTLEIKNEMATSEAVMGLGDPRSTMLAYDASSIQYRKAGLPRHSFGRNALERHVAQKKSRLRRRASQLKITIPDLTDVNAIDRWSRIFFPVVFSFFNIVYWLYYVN
# T1 sequence (P18507 whole entry): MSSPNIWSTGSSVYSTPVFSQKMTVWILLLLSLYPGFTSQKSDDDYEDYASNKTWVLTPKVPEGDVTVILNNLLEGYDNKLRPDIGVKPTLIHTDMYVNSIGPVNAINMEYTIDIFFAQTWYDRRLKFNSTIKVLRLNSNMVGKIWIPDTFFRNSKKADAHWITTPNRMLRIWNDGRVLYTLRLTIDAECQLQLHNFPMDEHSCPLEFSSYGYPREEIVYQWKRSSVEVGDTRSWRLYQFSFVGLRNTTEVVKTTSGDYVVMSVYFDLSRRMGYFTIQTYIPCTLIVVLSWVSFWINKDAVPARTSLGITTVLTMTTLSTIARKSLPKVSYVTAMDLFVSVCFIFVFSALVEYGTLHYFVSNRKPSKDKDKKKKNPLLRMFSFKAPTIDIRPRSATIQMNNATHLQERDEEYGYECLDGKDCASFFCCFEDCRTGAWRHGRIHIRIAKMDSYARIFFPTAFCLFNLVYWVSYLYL
# Outline: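 Human α1β2γ2S GABAA receptor transiently expressed in tsA201 cells; FLIPR membrane potential (FMP) red assay. […] Compounds tested up to 500 μM. Values given as IC50 [pIC50 ± SEM].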
# [3] = Displacement of [3H]muscimol from GABAA in rat synaptic membrane by scintillation counting; format: cell membranes
# Outline: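 Rat brain synaptic membrane preparations; native GABAA receptor binding measured by displacement of [3H]muscimol. Ki reported as mean [mean pKi ± SEM] of three to four independent experiments.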
# [4] = biological target: T1, GABA-A receptor; alpha-1/beta-2/gamma-2; experiment: Agonist activity at human GABAA alpha-1-beta-2-gamma-2 receptor expressed in mouse tsA201 cells at < 500 uM by FMP red assay; format: functional, cell-based
# Outline: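 Human α1β2γ2S GABA-A receptor transiently expressed in tsA201 cells; agonist-mode FLIPR membrane potential (FMP) red assay measuring the fluorescence change in membrane potential; compounds tested at concentrations up to 500 μM.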
SMILES,Ki [1],pKi [1],IC50 [2],Ki [3],pKi [3],IC50 ([4]; read-out: IC50),IC50 ([4]; read-out: pIC50 (converted))
Cl.On1nc(-c2ccccc2)c(C2CCNCC2)c1Cc1ccc2ccccc2c1,1500 nM,5.84,3200 nM,–,–,–,–
Br.Cc1nn(O)cc1C1CCNCC1,–,–,66000 nM,5000 nM,5.31,–,–
Br.On1ncc(C2CCNCC2)c1-c1ccccc1,–,–,150 nM,22 nM,7.65,–,–
Cl.On1ncc(C2CCNCC2)c1-c1cccc(-c2ccccc2)c1,–,–,24 nM,–,–,–,–
Cc1ccccc1-c1nn(O)cc1C1CCNCC1.Cl,–,–,2600 nM,670 nM,6.17,–,–
Cc1cccc(-c2nn(O)cc2C2CCNCC2)c1.Cl,–,–,1900 nM,240 nM,6.62,–,–
Oc1noc(C2CCNCC2)c1Cc1ccc2ccccc2c1,–,–,1800 nM,49 nM,–,–,–
Br.On1nc(Cc2ccc3ccccc3c2)c(C2CCNCC2)c1-c1ccccc1,22 nM,7.66,–,–,–,–,–
Br.On1cc(C2CCNCC2)c(Cc2ccc3ccccc3c2)n1,–,–,170 nM,3 nM,8.55,–,–
Cl.On1ncc(C2CCNCC2)c1Cc1ccc2ccccc2c1,–,–,790 nM,33 nM,7.48,–,–
Br.On1cc(C2CCNCC2)c(-c2ccccc2)n1,–,–,1900 nM,270 nM,6.57,–,–
Br.Cc1ccc(-c2nn(O)cc2C2CCNCC2)cc1,–,–,1400 nM,320 nM,6.5,–,–
Br.On1cc(C2CCNCC2)c(-c2ccc(-c3ccccc3)cc2)n1,–,–,1400 nM,420 nM,6.39,–,–
Oc1noc(C2CCNCC2)c1Cc1ccc2ccccc2c1Br,–,–,–,10 nM,–,–,–
Oc1noc(C2CCNCC2)c1-c1ccccc1,–,–,–,220 nM,–,–,–
Cl.On1cc(C2CCNCC2)c(Cc2ccccc2)n1,–,–,8300 nM,360 nM,6.45,–,–
Cl.On1cc(C2CCNCC2)cn1,–,–,–,10000 nM,4.99,> 500000 nM,> 501000 nM
Cl.On1ncc(C2CCNCC2)c1Cc1ccc2ccccc2c1Br,9.5 nM,8.07,480 nM,–,–,–,–
Cl.On1cc(C2CCNCC2)c(-c2cccc(-c3ccccc3)c2)n1,–,–,210 nM,30 nM,7.55,–,–
Oc1noc(C2CCNCC2)c1-c1cccc(-c2ccccc2)c1,–,–,78 nM,10 nM,–,–,–
